This note sets out measurements from ChEMBL document CHEMBL4706741, “De Novo Design, Synthesis, and Mechanistic Evaluation of Short Peptides That Mimic Heat Shock Protein 27 Activity” (ACS Med Chem Lett, 2021).

Activity calls are given as the source filed them. The calls are words filed in the database; no cut-off is given here. Where a SMILES comes first, the peptide text is derived from it.

Holding throughout (type): functional
The nature of assay [1]: Chaperone like activity at heat-induced citrate synthase aggregation assessed as aggregation at 200 uM incubated for 5 mins followed by heat stimulation for 3 mins in 43 degC and measured after 60 mins by fluorimetric analysis (reference value: 100%). Particulars: time 68.0 min. Summed up:
(§1)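 Thermal aggregation of citrate synthase (150 nM). Peptides were brought to 43 °C in buffer, and CS was added once the temperature had equilibrated. Light scattering at 360 nm was monitored over time. CS with 1% DMSO was set as 100% aggregation, with an Hsp27 (600 nM) chaperone reference run on the same day. Mean ± SEM of at least two or three independent experiments.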

Assay [2] in a line: Chaperone like activity at Gdn-Cl/DTT-induced citrate synthase aggregation assessed as aggregation at 200 uM incubated for 5 mins followed by heat stimulation for 3 mins in 43 degC and measured after 60 mins by fluorimetric analysis (reference value: 100%). Particulars: time 68.0 min. Summed up: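 Citrate synthase (150 nM) unfolded with guanidine chloride and DTT at room temperature, then a small aliquot diluted into refolding buffer with peptide (200 μM) or Hsp27 (600 nM). Aggregation followed by light scattering for 1 h. The 1% DMSO control at 1 h was taken as 100% aggregation. Mean ± SEM of at least two independent experiments.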

A short description of assay [3]: Chaperone like activity at heat-induced citrate synthase aggregation assessed as aggregation incubated for 5 mins followed by heat stimulation for 3 mins in 43 degC and measured after 60 mins by fluorimetric analysis relative to control. Particulars: time 68.0 min. A digest of the protocol:
as §1

Assay [4] in a line: Chaperone like activity at heat-induced citrate synthase aggregation assessed as aggregation at 30 uM incubated for 5 mins followed by heat stimulation for 3 mins in 43 degC and measured after 60 mins by fluorimetric analysis (reference value: 100%). Particulars: time 68.0 min. A digest of the protocol:
as §1

Assay [5] in a line: Chaperone like activity at heat-induced citrate synthase aggregation assessed as aggregation at 100 uM incubated for 5 mins followed by heat stimulation for 3 mins in 43 degC and measured after 60 mins by fluorimetric analysis (reference value: 100%). The settings on record: time 68.0 min. Summed up:
as §1

Assay [6] in a line: Chaperone like activity at heat-induced citrate synthase aggregation assessed as aggregation at 150 uM incubated for 5 mins followed by heat stimulation for 3 mins in 43 degC and measured after 60 mins by fluorimetric analysis (reference value: 100%). Particulars: time 68.0 min. Summed up:
as §1

A short description of assay [7]: Chaperone like activity at heat-induced citrate synthase aggregation assessed as aggregation at 60 uM incubated for 5 mins followed by heat stimulation for 3 mins in 43 degC and measured after 60 mins by fluorimetric analysis (reference value: 100%). Particulars: time 68.0 min. Summed up: as §1
Assay [8] in a line: Chaperone like activity at heat-induced citrate synthase aggregation assessed as aggregation at 1.2 uM incubated for 5 mins followed by heat stimulation for 3 mins in 43 degC and measured after 60 mins by fluorimetric analysis (reference value: 100%). The settings on record: time 68.0 min. Summed up:
as §1

The nature of assay [9]: Chaperone like activity at kappa-casein amyloid formation at 10 to 200 uM measured upto 21 hrs by fluorescence based assay. Particulars: dose 10-200 µM, time hrs <=21.
The nature of assay [10]: Chaperone like activity at heat-induced citrate synthase aggregation assessed as aggregation at 0.6 uM incubated for 5 mins followed by heat stimulation for 3 mins in 43 degC and measured after 60 mins by fluorimetric analysis (reference value: 100%). The settings on record: time 68.0 min. A digest of the protocol: as §1
A short description of assay [11]: Chaperone like activity at kappa-casein amyloid formation at 200 uM measured upto 21 hrs by fluorescence based assay. The settings on record: time hrs <=21.

Regarding H-SWDPFRDW-OH, the Activity in assay [1] was 13%; in [2] it was 0%; in [3], “Dose-dependent effect”.

With `N[C@H](CO)C(=O)N[C@H](Cc1c[nH]c2ccccc12)C(=O)N[C@H](CC(=O)O)C(=O)N1CCC[C@@H]1C(=O)N[C@H](Cc1ccccc1)C(=O)O`, the Activity in assay [1] worked out at 90%.

As for H-DWDPF-OH, in [1], the Activity turned out to be 110%.

In the case of `N[C@@H](CO)C(=O)N[C@@H](Cc1c[nH]c2ccccc12)C(=O)N[C@@H](CC(=O)O)C(=O)N1CCC[C@H]1C(=O)N[C@@H](Cc1ccccc1)C(=O)O`, the Activity in [1] turned out to be 46%; in assay [4] it was 73%; in assay [2] it was 63%; in assay [5], 23%; in assay [6] it was 15%; in assay [7], 63%. In addition, the Activity in [8] is 75%; in [3] it was “Dose-dependent effect”; in assay [10], 92%. For the same compound, in assay [9], the result was inactive.

On to H-SWDPFRD-OH, for which the Activity stood at 57% in [1] and 52% in [2].

H-AWDPF-OH: the Activity in [1] worked out at 96%.

On to H-GPSWDPFRDW-OH, for which the Activity in assay [1] is 46%; in assay [3] it was “Dose-dependent effect”. In addition, in assay [11], the result was inactive.

Regarding H-SWDPA-OH, the Activity in assay [1] was 78%.

Consider H-SADPF-OH, for which the Activity in [1] was 86%.

H-WDPFR-OH: the Activity in assay [1] was 98%.

H-SWAPF-OH: the Activity in [1] is 81%.

As for H-SWDAF-OH, in assay [1], the Activity came to 80%.

As to H-SWDPFR-OH, in assay [1], the Activity was 96%.

For the compound `N[C@@H](Cc1c[nH]c2ccccc12)C(=O)N[C@@H](CC(=O)O)C(=O)N1CCC[C@H]1C(=O)N[C@@H](Cc1ccccc1)C(=O)O` (H-WDPF-OH), the Activity in assay [1] was determined as 115%.
